Results reported in ChEMBL document CHEMBL1143339, “Design and synthesis of amidoxime derivatives for orally potent C-alkylamidine-based antimalarial agents” (Bioorg Med Chem Lett, 2009).

Tests used:
[1] = system: Plasmodium vinckei petteri; assay: Antimalarial activity against Plasmodium vinckei petteri 279BY infected Swiss mice (Mus musculus) at daily peroral dose for 4 days; format: functional; settings: po, 96 h
Summary of the method: (§1)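 Female Swiss mice infected iv with 10⁷ P. vinckei petteri 279BY parasites (about 0.5% parasitemia on day 1). Dosed ip or orally once daily on days 1–4 post-infection. Parasitemia read on day 5 and expressed as % of untreated control. Three mice per dose; mean ± SEM.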

Plasmodium falciparum = assay: Antimalarial activity after 48 hrs against chloroquine-sensitive Plasmodium falciparum Nigerian by [3H]hypoxanthine uptake; format: functional, organism-based
Summary of the method: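 IC50 against P. falciparum given as the mean of at least two independent experiments, each run in duplicate.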

[2] = system: Plasmodium vinckei petteri; assay: Antimalarial activity against Plasmodium vinckei petteri 279BY infected Swiss mice (Mus musculus) at 180 mg/kg/day peroral dose over 4 days; format: functional; settings: route oral; summary of the method: as §1
[3] = system: Plasmodium vinckei petteri; assay: Antimalarial activity against Plasmodium vinckei petteri 279BY infected Swiss mice (Mus musculus) at daily intraperitoneal dose for 4 days; format: functional; settings: ip, 96 h; summary of the method: as §1
[4] = system: Plasmodium vinckei petteri; assay: Antimalarial activity against Plasmodium vinckei petteri 279BY infected Swiss mice (Mus musculus) at 120 mg/kg/day peroral dose over 4 days; format: functional; settings: route oral; summary of the method: as §1
[5] = system: Plasmodium vinckei petteri; assay: Antimalarial activity against Plasmodium vinckei petteri 279BY infected Swiss mice (Mus musculus) at 20 mg/kg/day intraperitoneal dose over 4 days; format: functional; summary of the method: as §1

| Structure (SMILES) | IC50 (Plasmodium falciparum) [nM] | ED50 [1] [mg/kg] | Activity [2] [%] | ED50 [3] [mg/kg] | Activity [4] [%] | Activity [5] [%] |
| --- | --- | --- | --- | --- | --- | --- |
| CO/N=C(/N)CCCCCCCCCCCCC(=N)NOC | 6800 | 180 | 50 | > 20 | – | – |
| NC(=O)c1nc(CCCCCCCCCCCCc2noc(C(N)=O)n2)no1 | 7000 | – | – | > 20 | – | – |
| N#Cc1nc(CCCCCCCCCCCCc2noc(C#N)n2)no1 | 100000 | – | – | > 20 | – | – |
| N=C(CCCCCCCCCCCC/C(N)=N\OC(=O)Nc1ccccc1)NOC(=O)Nc1ccccc1 | – | > 180 | – | > 20 | – | – |
| N=C(N)CCCCCCCCCCCCC(=N)N [TETRADECANEBIS(IMIDAMIDE)] | – | > 100 | – | > 10 | – | – |
| O=c1[nH]c(CCCCCCCCCCCCc2noc(=O)[nH]2)no1 | 9200 | 100 | – | > 20 | – | – |
| N/C(CCCCCCCCCCCC/C(N)=N/O)=N\O | 3500 | 120 | – | – | – | – |

The remaining compounds from weak to strong by IC50 (Plasmodium falciparum), led by results:

| IC50 (Plasmodium falciparum) [nM] | Structure (SMILES) | ED50 [1] [mg/kg] | Activity [2] [%] | ED50 [3] [mg/kg] | Activity [4] [%] | Activity [5] [%] |
| --- | --- | --- | --- | --- | --- | --- |
| 1400 | CC(=O)O/N=C(/N)CCCCCCCCCCCCC(=N)NOC(C)=O | > 90 | – | > 10 | – | – |
| 1100 | N=C(CCCCCCCCCCCC/C(N)=N\OC(=O)c1ccccc1)NOC(=O)c1ccccc1 | > 90 | – | > 10 | – | – |
| 180 | CCNC(=O)O/N=C(/N)CCCCCCCCCCCCC(=N)NOC(=O)NCC | 90 | – | > 20 | 80 | – |
| 17.5 | O=c1[nH]c(CCCCCCCCCCCCc2nsc(=O)[nH]2)ns1 | > 120 | – | 20 | 25 | 50 |
| 2.5 | CS(=O)(=O)O/N=C(/N)CCCCCCCCCCCCC(=N)NOS(C)(=O)=O | 40 | – | 7 | – | – |
| 2.2 | Cc1c(CCO)sc[n+]1CCCCCCCCCCCC[n+]1csc(CCO)c1C [ALBITIAZOLIUM BROMIDE] | – | – | – | – | – |
